From PMC6301001 (Cancer chemotherapy and pharmacology, 2015)
Several values for one entry are separate records, joined by “and”; a condition that tells them apart may be missing. Equal values may be shown once. Entries after “also recorded” stand apart in the source; their conditions may differ. Read-outs that look alike come from different tables or passages of the source.

Assays:
[1] = type: in vivo, rhesus monkeys (Macaca mulatta); details: single oral dose 7 mg/kg; for Cl: plasma clearance
In short: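 Single 7 mg/kg oral dose by nasogastric tube under ketamine sedation to three adult male rhesus monkeys (10.5–14.7 kg) fitted with central venous ports. Blood sampled at 0–10, 24 and 48 h, then on days 0–64; plasma held at –80 °C. Total drug by HPLC/MS/MS after acetonitrile precipitation with miltefosine internal standard; standards 0.001–10 µg/ml; LLOQ 1 ng/ml. Non-compartmental: observed Cmax/Tmax, trapezoidal AUC0–inf, t1/2 = 0.693/k, Cl = dose/AUC0–inf.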

[2] = type: in vivo, rhesus monkeys (Macaca mulatta)
In short: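 Three adult male rhesus monkeys with an implanted fourth-ventricular CSF catheter/reservoir, sedated with ketamine (10 mg/kg IM), then given a single 7 mg/kg oral dose by nasogastric tube. CSF (0.3 ml) sampled at 0–10, 24 and 48 h, then in a repeat study on days 0–64. Total drug by HPLC/MS/MS (LLOQ 0.1 ng/ml). Non-compartmental analysis: observed Cmax; trapezoidal AUC0–inf; t1/2 = 0.693/terminal rate constant; penetration = CSF/plasma AUC0–inf.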

human tumor cell lines = details: wide variety of human tumor cell lines; reported range; cited from earlier work
[3] = adult patients with solid tumors, cited from earlier work
[4] = tested on: mouse model of DIPG in which the PI3Kinase/Akt pathway is activated; details: genetically engineered mouse model of DIPG; cited from earlier work
glioma cell lines = details: cited from earlier work
[5] = tested on: U251 xenografts injected into the hind limb; details: cited from earlier work
[6] = cited from earlier work
[7] = CSF, individual NHP, single oral dose 7 mg/kg, 7 mg/kg

CCCCCCCCCCCCCCCCCCOP(=O)([O-])OC1CC[N+](C)(C)CC1 [Perifosine]
Cl ([1]; individual NHP, 7 mg/kg): 77.6 mL/h and 36.5 mL/h and 63.3 mL/h
Cl ([1]; mean (range) of 3 NHP): 59.1 mL/h
T 1/2 ([1]; plasma terminal half-life, individual NHP, 7 mg/kg): 193 h and 170 h
AUC ([1]; plasma, individual NHP, T = 0 to infinity, 7 mg/kg): 2139 µg·h/mL and 1137 µg·h/mL
Cmax ([1]; plasma, individual NHP, sampling to 64 days, 7 mg/kg): 8800 ng/mL and 5300 ng/mL
time plasma concentrations remained >1 µM ([1]; plasma): > 28 days
t 1/2 ([2]; CSF terminal half-life, individual NHP, single oral dose 7 mg/kg, 7 mg/kg): 146 h and 277 h and 350 h
Cmax [2, 7]: 1.85 ng/mL and 4.39 ng/mL and 4.57 ng/mL
Tmax [2, 7]: 63.6 h and 235.3 h and 235.4 h
AUC ([2]; CSF, individual NHP, single oral dose 7 mg/kg, T = 0 to infinity, 7 mg/kg): 1.031 µg·h/mL and 3.44 µg·h/mL and 2.89 µg·h/mL
maximum measured CSF concentration ([2]; CSF, mean of 3 NHP, single oral dose 7 mg/kg, molar equivalent): 7.8 nM
CSF AUC ([2]; CSF, median (range) of 3 NHP, single oral dose 7 mg/kg): 6358 (2266–7568) nM/h
Cmax in the CSF in initial experiments ([2]; CSF, oral 7.0 mg/kg, collection up to 48 h, 7 mg/kg): had not been reached by 48 h; also recorded: has not been reached by 48 h
time to maximum CSF concentration ([2]; CSF, single oral dose 7 mg/kg, 7 mg/kg): > 7 days and 7 days
Kp ([2]; male, rhesus monkey, CSF, po, 7 mg/kg): 0.0016
AUCCSF:AUCPl (ratio of CSF to plasma exposure) ([2]; mean of 3 NHP, single oral dose 7 mg/kg): .0016
time levels were measurable in both plasma and CSF ([2]; plasma and CSF, after a single oral dose): > 2 months
CSF concentrations relative to plasma concentrations (fold less) ([2]; single oral dose 7 mg/kg): 1000 fold
IC.50 (human tumor cell lines): .09 to 9.2 µg/mL
terminal half-life in humans ([3]; 50–350 mg/day orally for 3 weeks): 105 h
plasma half-lives ([3]; oral dose): 80 to 116 h
time of peak plasma concentrations ([3]; oral dose): 8 to 24 h
activity in mouse model of pontine glioma [4]: absent activity; also recorded: lacked activity; also recorded: no activity was observed
activity in vitro against glioma cell lines (glioma cell lines): demonstrated activity
activity in vivo in mice bearing U251 xenografts [5]: demonstrated activity
tolerability in early phase clinical trials [6]: relatively well tolerated
single-agent responses in patients ([6]; renal cell carcinoma, sarcoma and Waldenstroms macroglobulinemia, Phase I and Phase II): single-agent objective responses have been reported
